Assay type in all cases: functional, cell-based
Assay [1] concerns the target T1, Adenosine receptor A1 (Homo sapiens) (UniProt P30542).
T1 sequence (whole entry): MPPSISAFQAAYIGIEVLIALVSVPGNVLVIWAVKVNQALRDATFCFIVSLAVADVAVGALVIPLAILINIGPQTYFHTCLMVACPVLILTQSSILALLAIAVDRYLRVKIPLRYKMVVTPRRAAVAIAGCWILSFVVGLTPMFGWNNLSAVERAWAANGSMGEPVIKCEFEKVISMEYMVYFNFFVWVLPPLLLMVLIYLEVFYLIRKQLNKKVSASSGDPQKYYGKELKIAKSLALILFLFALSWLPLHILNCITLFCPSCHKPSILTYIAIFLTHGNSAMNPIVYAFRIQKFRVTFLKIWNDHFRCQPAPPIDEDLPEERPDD
Put plainly: Percentage of response to 10 uM of PD-81723 on CHO cells expressing the cloned human A1-adenosine receptor at 10 uM concentration. The essentials:
(§1)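 CHO cells stably expressing recombinant human A1 receptors (~8000 fmol/mg protein), thawed from low-passage frozen stocks, grown to confluence over 48–72 h in Ham's F-12 with 10% FBS and G-418. Test compound incubated 6 min at 36 °C with 0.05–0.1 nM CPA. Reaction stopped with HCl (final 50 mM). cAMP in acid extracts measured by radioimmunoassay. Reduction normalized to the response to 10 μM PD 81,723.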

Assay [2] concerns the target T1, Adenosine receptor A1 (Homo sapiens). Put plainly: Percentage of response to 10 uM of PD-81723 on CHO cells expressing the cloned human A1-adenosine receptor at 1 uM concentration. The essentials:
as §1

Assay [3] has the same target. Put plainly: Percentage of response to 10 uM of PD-81723 on CHO cells expressing the cloned human A1-adenosine receptor at 0.1 uM concentration. The essentials: as §1
For assay [4] the target is unchanged. Put plainly: Percentage of response to 10 uM of PD-81723 on CHO cells expressing the cloned human A1-adenosine receptor at 10 uM; An increase of cAmp content of cells. The essentials: as §1
Assay [5] shares this target. Put plainly: Percent response to 10 uM PD-81723 on CHO cells expressing human A1-adenosine receptor at 0.1 uM; An increase of cAmp content of cells. In short, it runs like this: as §1
Assay [6] shares this target. The assay is described as follows: Percentage of response to 10 uM of PD-81723 on CHO cells expressing the cloned human A1-adenosine receptor at 1 uM; An increase of cAmp content of cells. The essentials: as §1
The target is the same in assay [7]. Put plainly: The compound was tested for its percentage of response to 10 uM of PD-81723 on CHO cells expressing the cloned human A1-adenosine receptor at 1 uM concentration; change of less than 5% of allosteric enhancement. The essentials: as §1
Assay [8] has the same target. The assay is described as follows: Percentage of response to 10 uM of PD-81723 on CHO cells expressing the cloned human A1-adenosine receptor at 0.1 uM. In short, it runs like this: as §1
Assay [9] has the same target. Put plainly: The compound was tested for its percentage of response to 10 uM of PD-81723 on CHO cells expressing the cloned human A1-adenosine receptor at 10 uM; An increase of cAmp content of cells. In short, it runs like this: as §1
For assay [10] the target is unchanged. Put plainly: The compound was tested for its percentage of response to 10 uM of PD-81723 on CHO cells expressing the cloned human A1-adenosine receptor at 0.1 uM; An increase of cAmp content of cells. The essentials: as §1
Assay [11] shares this target. The assay is described as follows: The compound was tested for its percentage of response to 10 uM of PD-81723 on CHO cells expressing the cloned human A1-adenosine receptor at 0.1 uM concentration; An increase of cAmp content of cells. The essentials:
as §1

The target is the same in assay [12]. The assay is described as follows: The compound was tested for its percentage of response to 10 uM of PD-81723 on CHO cells expressing the cloned human A1-adenosine receptor at 10 uM concentration; change of less than 5% of allosteric enhancement. In short, it runs like this: as §1
For assay [13] the target is unchanged. Put plainly: The compound was tested for its percentage of response to 10 uM of PD-81723 on CHO cells expressing the cloned human A1-adenosine receptor at 1 uM; change of less than 5% of allosteric enhancement. In short, it runs like this:
as §1

Assay [14] shares this target. Put plainly: The compound was tested for its percentage of response to 10 uM of PD-81723 on CHO cells expressing the cloned human A1-adenosine receptor at 10 uM concentration; An increase of cAmp content of cells. The essentials:
as §1

For assay [15] the target is unchanged. Put plainly: The compound was tested for its percentage of response to 10 uM of PD-81723 on CHO cells expressing the cloned human A1-adenosine receptor at 10 uM; change of less than 5% of allosteric enhancement. In short, it runs like this: as §1

With `Nc1sc2c(c1C(=O)c1ccc(Cl)cc1)CCNC2`, the Response turned out to be 9% in [1], 12% in assay [2] and 15% in [3].
In the case of `Cc1sc(N)c(C(=O)c2ccc(Cl)cc2)c1C`, the Response in [1] came to 92%; in [2], 52%; in assay [3], 30%.
Regarding `Nc1sc2c(c1C(=O)c1ccccc1)CCN(C(=O)OCc1ccccc1)C2`, the Response entry in [4], in assay [5] and in assay [6] was “Increased cAMP” each time.
For the molecule `Nc1sc2c(c1C(=O)c1ccc(-c3ccccc3)cc1)CCNC2`, the figures for the Response in assay [7], in assay [4] and in assay [8] were < 5%, “Increased cAMP” and < 5%, respectively.
On to `Nc1sc2c(c1C(=O)c1ccc(Br)cc1)CCN(C(=O)OCc1ccccc1)C2`, for which the Response result in [9], in [10] and in [6] was “Increased cAMP” in each case.
For the molecule `Nc1sc2c(c1C(=O)c1ccc(Cl)cc1)CCCCC2`, the Response in [1] is 72%; in assay [2], 42%; in assay [3], 25%.
As to `COc1ccc(C(=O)c2c(N)sc3c2CCC3)cc1`, the Response in assay [1] was 42%; in assay [2], 43%; in [8] it was < 5%.
Regarding `Nc1sccc1C(=O)c1ccccc1`, the Response is 28% in assay [1], 26% in assay [2] and 51% in assay [3].
Taken in the same sequence, the figures for `Nc1sc2c(c1C(=O)c1ccccc1)CCCC2` were 77%, 48% and 16%.
With `Nc1sc2c(c1C(=O)c1ccc(Cl)cc1)CCN(CCCc1ccccc1)C2`, the Response was 31% in assay [1], 15% in [2] and 8% in [3].
Take `Nc1sc2c(c1C(=O)c1ccccc1)CCCCC2`: the Response in [1] is 54%; in [2], 29%; in assay [11], “Increased cAMP”.
For the molecule `Nc1sc2c(c1C(=O)c1ccc(Cl)cc1)CCCCCC2`, the values for the Response in assay [1], in [2] and in assay [3] were 68%, 39% and 24%, respectively.
For the molecule `Nc1sc2c(c1C(=O)c1ccc(I)cc1)CCN(C(=O)OCc1ccccc1)C2`, the Response in assay [7], in assay [12] and in assay [8] was < 5% in each case.
With `Nc1sc2c(c1C(=O)c1ccc(Cl)cc1)CCC2`, the Response was < 5% in [13], < 5% in assay [12] and “Increased cAMP” in assay [5].
With `Nc1sc2c(c1C(=O)c1ccc(F)cc1)CCC2`, the Response was 65% in assay [1], 43% in [2] and < 5% in [8].
With `Cc1sc(N)c(C(=O)c2cccc(C(F)(F)F)c2)c1C`, the Response was found to be 100% in [1], 40% in [2] and 13% in assay [3].
Taken in the same sequence, the figures for `Nc1sc2c(c1C(=O)c1ccc(Cl)cc1)CCCC2` were 86%, 58% and 57%.
The matching figures for `Nc1sc2c(c1C(=O)c1ccc(F)cc1)CCCCC2`: 61%, 36% and 26%.
The matching figures for `Nc1sc2c(c1C(=O)c1ccc(-c3ccccc3)cc1)CCCC2`: 68%, 79% and 14%.
For `Nc1sc2c(c1C(=O)c1ccc(-c3ccccc3)cc1)CCN(C(=O)OCc1ccccc1)C2`, the results for the Response in [2], in [12] and in assay [3] were 6%, < 5% and 14%, respectively.
Regarding `Nc1sc2c(c1C(=O)c1cccc(C(F)(F)F)c1)CCN(CCc1ccccc1)C2`, the Response entry in [14] is “Increased cAMP”; in [7] it was < 5%; in [8] it was < 5%.
In the case of `Nc1sccc1C(=O)c1ccc(Cl)cc1`, the Response in assay [1] worked out at 25%; in assay [2], 8%; in assay [3], 7%.
Turning to `Nc1sc2c(c1C(=O)c1ccc(Cl)cc1)CCN(Cc1ccccc1)C2`, the Response entry was “Increased cAMP” in [4], < 5% in assay [8] and “Increased cAMP” in assay [6].
Turning to `Nc1sc2c(c1C(=O)c1ccccc1)SCC2`, the Response in [1] is 68%; in [7] it was < 5%; in [11], “Increased cAMP”.
For the molecule `CCOC(=O)CN1CCc2c(sc(N)c2C(=O)c2ccccc2)C1`, the Response entry in assay [4], in assay [5] and in assay [6] was “Increased cAMP” each time.
Take `Cc1ccc(S(=O)(=O)N2CCc3c(sc(N)c3C(=O)c3ccccc3)C2)cc1`: the Response result in assay [4], in assay [5] and in assay [6] was “Increased cAMP” each time.
On to `COc1ccc(C(=O)c2c(N)sc3c2CCCCC3)cc1`, for which the Response in [1] was 36%; in assay [2], 54%; in assay [8] it was < 5%.
On to `Nc1sc2c(c1C(=O)c1ccc(I)cc1)CCC2`, for which the Response in assay [15] is < 5%; in assay [5], “Increased cAMP”; in assay [6] it was “Increased cAMP”.
For the molecule `Nc1sc2c(c1C(=O)c1ccccc1)CCN(CCc1ccc([N+](=O)[O-])cc1)C2`, the Response in assay [1] was 31%; in [2] it was 13%; in assay [5], “Increased cAMP”.
As for `Nc1sc2c(c1C(=O)c1ccccc1)CCC2`, the Response in [1] amounted to 82%; in assay [2], 29%; in assay [3] it was 35%.
Take `Nc1sc2c(c1C(=O)c1ccc(I)cc1)CCNC2`: the Response in assay [7], in assay [12] and in assay [8] was < 5% in each case.
As to `Nc1sc2c(c1C(=O)c1ccccc1)CCNC2`, the figures for the Response in [1], in assay [2] and in assay [8] were 12%, 9% and < 5%, respectively.
The matching figures for `COc1ccc(C(=O)c2c(N)sc3c2CCCC3)cc1`: 71%, 44% and < 5%.
On to `Nc1sc2c(c1C(=O)c1ccc(Br)cc1)CCC2`, for which the figures for the Response in assay [1], in [2] and in [3] were 72%, 53% and 31%, respectively.
With `Nc1sc2c(c1C(=O)c1ccc(Cl)cc1)CCN(CCc1ccccc1)C2`, the Response is 32% in assay [2], “Increased cAMP” in [4] and 58% in assay [3].
Turning to `Nc1sc2c(c1C(=O)c1ccc(F)cc1)CCN(C(=O)OCc1ccccc1)C2`, the Response result in [4] was “Increased cAMP”; in [8], < 5%; in [6] it was “Increased cAMP”.
Turning to `Nc1sc2c(c1C(=O)c1cccc(C(F)(F)F)c1)CCN(Cc1ccccc1)C2`, the Response in [1] came to 85%; in assay [2], 41%; in [3], 18%.
With `CCOC(=O)CN1CCc2c(sc(N)c2C(=O)c2ccc(Cl)cc2)C1`, the Response entry was “Increased cAMP” in assay [4], “Increased cAMP” in assay [6] and 10% in assay [3].
In the case of `Nc1sc2c(c1C(=O)c1ccc(Br)cc1)CCCC2`, the results for the Response in [1], in assay [2] and in [3] were 67%, 67% and 50%, respectively.
Turning to `Nc1sc2c(c1C(=O)c1ccc(F)cc1)CCCC2`, the Response was 83% in [1], 43% in [2] and < 5% in assay [8].
The matching figures for `Nc1sc2c(c1C(=O)c1cccc(C(F)(F)F)c1)CCN(CCCc1ccccc1)C2`: 22%, 7% and < 5%.

The values above are taken from ChEMBL document CHEMBL1133137, “Synthesis and biological effects of a new series of 2-amino-3-benzoylthiophenes as allosteric enhancers of A1-adenosine receptor” (Bioorg Med Chem Lett, 2000).
